The source made the active and inactive calls. The rule behind the calls is not given here.
Assays:
MDA-MB-231 [1] = experiment: Growth inhibition of human MDA-MB-231 cells incubated for 3 days by CellTiter 96 aqueous nonradioactive cell proliferation assay; type: functional; conditions: MDA-MB-231, 72 h
NCI-H1975 [2] = experiment: Growth inhibition of human NCI-H1975 cells incubated for 3 days by CellTiter 96 aqueous nonradioactive cell proliferation assay; type: functional; conditions: NCI-H1975, 72 h
MDA-MB-231 [3] = experiment: Antiproliferative activity against human MDA-MB-231 cells assessed as reduction in cell viability incubated for 72 hrs by MTT assay; type: functional, cell-based; conditions: MDA-MB-231, 72 h
Outline: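 MTT viability assay after 72 h of drug exposure. Cells seeded at 5000 per well in 10% FBS and left overnight, then treated in 5% FBS. MTT added for 1 h, dye dissolved in DMSO, absorbance read at 570 nm. Viability given relative to vehicle-treated cells.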

[4] = molecular target: Hepatocyte growth factor receptor (Homo sapiens) (UniProt P08581); experiment: Induction of c-MET degradation in human MDA-MB-231 cells assessed as reduction in c-Met expression incubated for 48 hrs by immunoblot analysis; type: cell-based
Hepatocyte growth factor receptor (Homo sapiens), sequence (P08581 whole entry): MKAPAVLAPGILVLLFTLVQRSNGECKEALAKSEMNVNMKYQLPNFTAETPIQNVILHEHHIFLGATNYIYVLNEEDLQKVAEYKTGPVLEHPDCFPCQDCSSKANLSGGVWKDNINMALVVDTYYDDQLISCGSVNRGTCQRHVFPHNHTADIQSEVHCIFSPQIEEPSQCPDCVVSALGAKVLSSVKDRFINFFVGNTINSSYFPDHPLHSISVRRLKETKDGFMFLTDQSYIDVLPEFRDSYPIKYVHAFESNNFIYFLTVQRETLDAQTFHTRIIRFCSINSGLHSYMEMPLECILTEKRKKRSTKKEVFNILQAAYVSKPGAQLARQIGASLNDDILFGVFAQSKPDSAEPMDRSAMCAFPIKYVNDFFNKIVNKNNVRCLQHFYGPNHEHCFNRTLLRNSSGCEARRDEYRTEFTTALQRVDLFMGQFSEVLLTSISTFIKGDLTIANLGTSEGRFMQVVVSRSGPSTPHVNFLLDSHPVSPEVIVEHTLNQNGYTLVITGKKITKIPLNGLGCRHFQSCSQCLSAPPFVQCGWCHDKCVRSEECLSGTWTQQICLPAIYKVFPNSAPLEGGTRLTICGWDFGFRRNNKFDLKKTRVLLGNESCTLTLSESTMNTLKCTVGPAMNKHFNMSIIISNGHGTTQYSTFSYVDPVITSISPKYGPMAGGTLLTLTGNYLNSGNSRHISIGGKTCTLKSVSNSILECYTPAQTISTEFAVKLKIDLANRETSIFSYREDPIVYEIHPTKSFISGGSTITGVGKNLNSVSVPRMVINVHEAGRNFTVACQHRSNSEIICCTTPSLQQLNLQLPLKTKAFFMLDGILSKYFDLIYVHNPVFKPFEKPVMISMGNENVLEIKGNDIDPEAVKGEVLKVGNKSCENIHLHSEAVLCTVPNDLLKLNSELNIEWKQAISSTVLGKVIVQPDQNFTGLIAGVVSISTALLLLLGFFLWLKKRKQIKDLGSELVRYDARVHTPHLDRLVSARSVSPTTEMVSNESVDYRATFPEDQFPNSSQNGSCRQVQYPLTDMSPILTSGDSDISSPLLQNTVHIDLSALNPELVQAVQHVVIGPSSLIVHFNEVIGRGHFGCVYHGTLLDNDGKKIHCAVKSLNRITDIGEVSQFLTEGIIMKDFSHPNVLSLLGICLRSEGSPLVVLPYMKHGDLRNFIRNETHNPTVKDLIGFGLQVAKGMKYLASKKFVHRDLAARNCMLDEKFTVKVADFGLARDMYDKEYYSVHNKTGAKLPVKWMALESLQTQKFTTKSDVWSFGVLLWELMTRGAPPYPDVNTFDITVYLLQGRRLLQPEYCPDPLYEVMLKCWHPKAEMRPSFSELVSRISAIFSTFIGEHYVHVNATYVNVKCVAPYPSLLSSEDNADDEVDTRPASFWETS
Outline: (§1)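 After 48 h treatment, cells were scraped and lysed in 1% SDS, 50 mM Tris-HCl pH 8.0, 10 mM EDTA with protease and phosphatase inhibitors. Lysates sonicated, protein measured by BCA, equal amounts run on SDS-PAGE and blotted to nitrocellulose. Primary antibodies (EGFR, c-Met, S473-Akt, Akt, GAPDH) used at 1:1000 overnight at 4 °C, HRP secondaries at 1:5000, ECL detection.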

[5] = molecular target: Epidermal growth factor receptor (Homo sapiens) (UniProt P00533); experiment: Induction of EGFR degradation in human MDA-MB-231 cells assessed as reduction in EGFR expression incubated for 48 hrs by immunoblot analysis; type: cell-based; outline: as §1
Epidermal growth factor receptor (Homo sapiens), sequence (P00533 whole entry): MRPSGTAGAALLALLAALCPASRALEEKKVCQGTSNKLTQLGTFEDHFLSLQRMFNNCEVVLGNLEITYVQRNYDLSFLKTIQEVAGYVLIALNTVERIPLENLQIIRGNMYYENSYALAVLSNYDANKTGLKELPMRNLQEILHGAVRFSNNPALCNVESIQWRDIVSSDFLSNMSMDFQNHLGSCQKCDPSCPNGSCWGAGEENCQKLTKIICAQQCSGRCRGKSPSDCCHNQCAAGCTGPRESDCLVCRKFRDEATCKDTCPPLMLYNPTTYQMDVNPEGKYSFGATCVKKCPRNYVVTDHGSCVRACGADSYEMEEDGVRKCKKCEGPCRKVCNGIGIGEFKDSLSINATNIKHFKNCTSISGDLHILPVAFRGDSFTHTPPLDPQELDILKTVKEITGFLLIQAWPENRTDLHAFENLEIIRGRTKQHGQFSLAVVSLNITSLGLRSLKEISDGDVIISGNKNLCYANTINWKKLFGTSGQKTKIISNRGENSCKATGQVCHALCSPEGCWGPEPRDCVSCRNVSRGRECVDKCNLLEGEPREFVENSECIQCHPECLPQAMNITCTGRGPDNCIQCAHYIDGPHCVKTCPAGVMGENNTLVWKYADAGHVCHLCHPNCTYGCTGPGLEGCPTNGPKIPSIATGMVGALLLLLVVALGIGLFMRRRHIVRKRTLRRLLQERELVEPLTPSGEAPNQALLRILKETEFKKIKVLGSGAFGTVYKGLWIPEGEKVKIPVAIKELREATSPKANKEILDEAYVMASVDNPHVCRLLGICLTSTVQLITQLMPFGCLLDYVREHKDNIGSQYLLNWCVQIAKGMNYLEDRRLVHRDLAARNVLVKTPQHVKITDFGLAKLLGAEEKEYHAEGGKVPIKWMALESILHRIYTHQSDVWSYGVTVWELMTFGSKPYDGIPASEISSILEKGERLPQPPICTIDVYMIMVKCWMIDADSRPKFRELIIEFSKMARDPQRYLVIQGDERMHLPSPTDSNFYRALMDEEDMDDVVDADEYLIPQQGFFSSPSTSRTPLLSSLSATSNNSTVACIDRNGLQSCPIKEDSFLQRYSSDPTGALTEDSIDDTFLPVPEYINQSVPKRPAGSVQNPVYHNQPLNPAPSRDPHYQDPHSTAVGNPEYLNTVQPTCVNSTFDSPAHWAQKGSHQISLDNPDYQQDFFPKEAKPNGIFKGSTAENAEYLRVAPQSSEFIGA

NCI-H1975 [6] = experiment: Antiproliferative activity against human NCI-H1975 cells harbouring EGFR L858R/T790M double mutant assessed as reduction in cell viability incubated for 72 hrs by MTT assay; type: functional, cell-based; conditions: NCI-H1975, 72 h
PC-9 = experiment: Antiproliferative activity against human PC9 cells harbouring EGFR delE746-A750 mutant assessed as reduction in cell viability incubated for 72 hrs by MTT assay; type: functional, cell-based; conditions: PC-9, 72 h
[7] = Antiproliferative activity against human CL68 cells harbouring EGFR delE746-A750/T790M mutant assessed as reduction in cell viability incubated for 72 hrs by MTT assay; type: functional, cell-based
A549 = experiment: Antiproliferative activity against wild type human A549 cells assessed as reduction in cell viability incubated for 72 hrs by MTT assay; type: functional, cell-based; conditions: A549, 72 h
CL97 = experiment: Antiproliferative activity against human CL97 cells harbouring EGFR G719A/T790M mutant assessed as reduction in cell viability incubated for 72 hrs by MTT assay; type: functional, cell-based; conditions: CL97, 72 h

SMILES	IC50 (MDA-MB-231 [3]) [µM]	further results
CC(C)c1cc(C(=O)N2CCc3sccc3C2)c(O)cc1O		GI50 (MDA-MB-231 [1]): 0.478 µM; GI50 (NCI-H1975 [2]): 1.67 µM
O=C(Nc1cccc(-c2nc(-c3ccc(NC(=O)c4cccnc4)cc3Cl)no2)c1)Nc1ccc(NC(=O)c2cccs2)c(C(F)(F)F)c1	2.9	
CC(=O)Nc1ccc(S(=O)(=O)Nc2cccc(-c3nc(-c4ccc(NC(=O)c5cccnc5)c(C(F)(F)F)c4)no3)c2)cc1	> 10	
O=C(Nc1cccc(-c2nc(-c3ccc(NC(=O)c4cccnc4)cc3Cl)no2)c1)c1ccccc1	12.8	
CC(=O)Nc1ccc(S(=O)(=O)Nc2cccc(-c3nc(-c4ccc(NC(=O)c5cccnc5)c(Cl)c4)no3)c2)cc1	4.5	
O=C(Nc1ccc(-c2noc(-c3cccc(NS(=O)(=O)c4cccc(Cl)c4)c3)n2)c(Cl)c1)c1cccnc1	> 10	
CS(=O)(=O)Nc1cccc(NC(=O)Nc2cccc(-c3nc(-c4ccc(NC(=O)c5cccnc5)cc4Cl)no3)c2)c1	> 10	
CS(=O)(=O)Nc1ccc(NC(=O)Nc2cccc(-c3nc(-c4ccc(NC(=O)c5cccnc5)cc4Cl)no3)c2)cc1Br	0.7	
O=C(Nc1ccc(-c2noc(-c3cccc(NS(=O)(=O)c4ccc(NC(=O)N5CCCC5)cc4)c3)n2)c(Cl)c1)c1cccnc1	5.8	
O=C(Nc1ccc(Cl)cc1)Nc1cccc(-c2nc(-c3ccc(NC(=O)c4cccnc4)cc3Cl)no2)c1	> 10	
O=C(Nc1cccc(-c2nc(-c3ccc(NC(=O)c4cccnc4)cc3Cl)no2)c1)Nc1cc(C(F)(F)F)cc(C(F)(F)F)c1	1.9	
CS(=O)(=O)Nc1ccc(NC(=O)Nc2cccc(-c3nc(-c4ccc(NC(=O)c5cccnc5)cc4Cl)no3)c2)cc1Cl	0.6	Activity [4]: Active; Activity [5]: inactive
CCN(CC)C(=O)Nc1ccc(S(=O)(=O)Nc2cccc(-c3nc(-c4ccc(NC(=O)c5cccnc5)cc4Cl)no3)c2)cc1	8.7	
O=C(Nc1cccc(-c2nc(-c3ccc(NC(=O)c4cccnc4)cc3Cl)no2)c1)Nc1ccc(NC(=O)C2CCCC2)c(C(F)(F)F)c1	0.3	Activity [4]: Active; Activity [5]: Active
O=C(Nc1ccc(-c2noc(-c3cccc(NS(=O)(=O)c4ccc(C(F)(F)F)cc4)c3)n2)c(Cl)c1)c1cccnc1	> 10	
NS(=O)(=O)c1ccc(S(=O)(=O)Nc2cccc(-c3nc(-c4ccc(NC(=O)c5cccnc5)cc4Cl)no3)c2)cc1	> 10	
CC(=O)Nc1ccc(S(=O)(=O)Nc2cccc(-c3nc(-c4ccc(NC(=O)c5cccnc5)cc4Cl)no3)c2)cc1	2.5	
COc1cc(NC(=O)c2cccnc2)ccc1-c1noc(-c2cccc(NS(=O)(=O)c3ccc(NC(C)=O)cc3)c2)n1	> 10	
COc1cccc(S(=O)(=O)Nc2cccc(-c3nc(-c4ccc(NC(=O)c5cccnc5)cc4Cl)no3)c2)c1	> 10	
O=C(Nc1ccc(-c2noc(-c3cccc(NS(=O)(=O)c4ccc(NC(=O)N5CCCCC5)cc4)c3)n2)c(Cl)c1)c1cccnc1	> 10	
CC(=O)Nc1ccc(S(=O)(=O)Nc2cccc(-c3nc(-c4ccc(NC(=O)c5cccnc5)cc4C(F)(F)F)no3)c2)cc1	> 10	
COc1ccc(NC(=O)Nc2cccc(-c3nc(-c4ccc(NC(=O)c5cccnc5)cc4Cl)no3)c2)cc1	3	
CN(C)C/C=C/C(=O)Nc1cc2c(Nc3ccc(F)c(Cl)c3)ncnc2cc1O[C@H]1CCOC1 [AFATINIB]		IC50 (NCI-H1975 [6]): 1 µM; IC50 (PC-9): < 0.01 µM; IC50 [7]: 0.1 µM; IC50 (A549): 5 to 10 µM; IC50 (CL97): 0.1 µM
CC(=O)Nc1ccc(S(=O)(=O)Nc2cccc(-c3nc(-c4ccc(NC(=O)c5cccnc5)cc4Cl)no3)c2)cc1Cl	> 10	
CCNC(=O)Nc1ccc(S(=O)(=O)Nc2cccc(-c3nc(-c4ccc(NC(=O)c5cccnc5)cc4Cl)no3)c2)cc1	3.1	
NS(=O)(=O)Nc1ccc(NC(=O)Nc2cccc(-c3nc(-c4ccc(NC(=O)c5cccnc5)cc4Cl)no3)c2)cc1	8.9	
COc1cccc(NC(=O)Nc2cccc(-c3nc(-c4ccc(NC(=O)c5cccnc5)cc4Cl)no3)c2)c1	6.7	

SMILES	IC50 (MDA-MB-231 [3]) [µM]	further results
NC(=O)Nc1ccc(S(=O)(=O)Nc2cccc(-c3nc(-c4ccc(NC(=O)c5cccnc5)cc4Cl)no3)c2)cc1	2.8	
CS(=O)(=O)Nc1ccc(NC(=O)Nc2cccc(-c3nc(-c4ccc(NC(=O)c5cccnc5)cc4Cl)no3)c2)cc1C(F)(F)F	0.7	
O=C(Nc1cccc(-c2nc(-c3ccc(NC(=O)c4cccnc4)cc3Cl)no2)c1)Nc1ccc(Cl)c(C(F)(F)F)c1	1.9	
C#Cc1cccc(Nc2ncnc3cc(OCCOC)c(OCCOC)cc23)c1 [ERLOTINIB]		IC50 (NCI-H1975 [6]): 10 µM; IC50 (PC-9): 0.1 µM; IC50 [7]: 5 µM; IC50 (CL97): > 20 µM
CS(=O)(=O)Nc1ccc(NC(=O)Nc2cccc(-c3nc(-c4ccc(NC(=O)c5cccnc5)cc4Cl)no3)c2)cc1	0.6	Activity [4]: Active; Activity [5]: inactive
C#Cc1cccc(NC(=O)Nc2cccc(-c3nc(-c4ccc(NC(=O)c5cccnc5)cc4Cl)no3)c2)c1	> 10	
Cc1ccc(NC(=O)Nc2cccc(-c3nc(-c4ccc(NC(=O)c5cccnc5)cc4Cl)no3)c2)cc1	3.5	
COc1ccc(NC(=O)Nc2cccc(-c3nc(-c4ccc(NC(=O)c5cccnc5)cc4Cl)no3)c2)cc1C(F)(F)F	1.7	Activity [4]: Active; Activity [5]: inactive
NS(=O)(=O)c1ccc(NC(=O)Nc2cccc(-c3nc(-c4ccc(NC(=O)c5cccnc5)cc4Cl)no3)c2)cc1	> 10	
CC(=O)Nc1ccc(NC(=O)Nc2cccc(-c3nc(-c4ccc(NC(=O)c5cccnc5)cc4Cl)no3)c2)cc1	> 10	
O=C(Nc1ccccc1)Nc1cccc(-c2nc(-c3ccc(NC(=O)c4cccnc4)cc3Cl)no2)c1	> 10	
NC(=O)Nc1ccc(NC(=O)Nc2cccc(-c3nc(-c4ccc(NC(=O)c5cccnc5)cc4Cl)no3)c2)cc1C(F)(F)F	3.4	
O=C(Nc1ccc(-c2noc(-c3cccc(NS(=O)(=O)c4ccc(NC(=O)N5CCOCC5)cc4)c3)n2)c(Cl)c1)c1cccnc1	> 10	
O=C(Nc1ccc(-c2noc(-c3cccc(NS(=O)(=O)c4ccccc4)c3)n2)c(Cl)c1)c1cccnc1	> 10	
C#Cc1ccc(NC(=O)Nc2cccc(-c3nc(-c4ccc(NC(=O)c5cccnc5)cc4Cl)no3)c2)cc1	> 10	
O=C(Nc1ccc(S(=O)(=O)Nc2cccc(-c3nc(-c4ccc(NC(=O)c5cccnc5)cc4Cl)no3)c2)cc1)NC1CCCC1	> 10	
COc1cc(-c2noc(-c3cccc(NS(=O)(=O)c4ccc(NC(C)=O)cc4)c3)n2)ccc1NC(=O)c1cccnc1	> 10	
Cc1ccc(S(=O)(=O)Nc2cccc(-c3nc(-c4ccc(NC(=O)c5cccnc5)cc4Cl)no3)c2)cc1	> 10	
C=CC(=O)Nc1cc(Nc2nccc(-c3cn(C)c4ccccc34)n2)c(OC)cc1N(C)CCN(C)C [OSIMERTINIB]		IC50 (NCI-H1975 [6]): […]; IC50 (PC-9): < 0.01 µM; IC50 [7]: 0.01 µM; IC50 (A549): 5 µM; IC50 (CL97): 0.1 µM
O=C(Nc1ccc(NS(=O)(=O)C2CC2)cc1)Nc1cccc(-c2nc(-c3ccc(NC(=O)c4cccnc4)cc3Cl)no2)c1	0.3	Activity [4]: Active; Activity [5]: Active
CC(=O)Nc1ccc(S(=O)(=O)Nc2cccc(-c3nc(-c4ccc(NC(=O)c5cccnc5)cc4Cl)no3)c2)cc1C	> 10	
CC(=O)Nc1ccc(NC(=O)Nc2cccc(-c3nc(-c4ccc(NC(=O)c5cccnc5)cc4Cl)no3)c2)cc1Br	1	
O=C(Nc1cccc(-c2nc(-c3ccc(NC(=O)c4cccnc4)cc3Cl)no2)c1)Nc1cccc(C(F)(F)F)c1	1.9	Activity [4]: Active; Activity [5]: inactive
CNC(=O)Nc1ccc(S(=O)(=O)Nc2cccc(-c3nc(-c4ccc(NC(=O)c5cccnc5)cc4Cl)no3)c2)cc1	1.3	
CC(=O)Nc1ccc(S(=O)(=O)Nc2cccc(-c3nc(-c4ccc(NC(=O)c5cccnc5)cc4)no3)c2)cc1	5.2	
CC(=O)Nc1ccc(NC(=O)Nc2cccc(-c3nc(-c4ccc(NC(=O)c5cccnc5)cc4Cl)no3)c2)cc1Cl	> 10	
